Source: ChEMBL document CHEMBL5104201, “Prodrugs of a 1-Hydroxy-2-oxopiperidin-3-yl Phosphonate Enolase Inhibitor for the Treatment of ENO1-Deleted Cancers” (J Med Chem, 2022)

How the values were obtained:
[1] = Cytotoxicity against human LN-319 cells expressing ENO1 assessed as cell growth inhibition incubated for 6 days by cystal violet staining based analysis; format: functional; conditions: LN-319, 144 h
[2] = system: Panel NCI-60 (60 carcinoma cell lines); test: Cytotoxicity against human NCI-60 cells assessed as reduction in cell viability at 10 uM incubated for […]; format: functional
Outline: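 NCI DTP one-dose screen: single 10 μM dose, […], across the 60-line panel (some lines absent when unavailable). Cells kept in RPMI 1640 with 5% FBS and 2 mM L-glutamine, seeded at 5000–40,000 cells/well by doubling time. Percent growth given relative to drug-free untreated control and to cell number at time zero.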

[3] = Metabolic stability of the compound in human serum measured over 366 hrs by 31P-NMR analysis; format: ADME, cell-free
Outline: (§1)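 Prodrug dissolved in DMSO and added to 80% human serum/plasma with 20% D2O, final 2 mM unless stated otherwise. Samples held at 37 °C between timepoints. Read by 31P NMR (CPD, 500 scans), with 1H–31P HSQC where applicable. Peaks integrated and normalised to the phosphate peak at 0 ppm.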

[4] = Metabolic stability of the compound in human serum measured over 16 hrs by 31P-NMR analysis; format: ADME, cell-free; outline: as §1
[5] = Metabolic stability of the compound in human serum measured over 9 hrs by 31P-NMR analysis; format: ADME, cell-free; outline: as §1
[6] = Stability of compound in human serum incubated for 72 hrs by 31P-NMR analysis; format: ADME, cell-free; outline: as §1
[7] = Stability of compound in human plasma incubated for 3 hrs by 31P-NMR analysis; format: ADME, cell-free; outline: as §1
[8] = Stability of compound in culture media incubated for 72 hrs by 31P-NMR analysis; format: physicochemical
Outline: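 Prodrug (final 2 mM unless stated otherwise) in 80% DMEM with 20% D2O, kept at 37 °C between timepoints. Species followed by 31P NMR (CPD, 500 scans).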

[9] = Prodrug conversion in human plasma assessed as (1-hydroxy-2-oxopiperidin-3-yl) phosphonic acid formation measured after 3 hrs by 31P-NMR analysis; format: ADME, cell-free; outline: as §1
[10] = Stability of compound in phosphate buffer at pH 7 incubated for 3 hrs; format: physicochemical; conditions: pH 7, 3 h
Outline: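 Stability followed by 31P NMR in 5 mM phosphate-buffered D2O at pH 7.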

[11] = Metabolic stability of the compound in human serum over 12 hrs by 31P-NMR analysis; format: ADME, cell-free; outline: as §1

SMILES | IC50 [1] | other results
O=C1C(P(=O)(O)O)CCCN1O (configuration not stated) | 3000 µM | 
O=C1C(P(=O)(NCc2ccccc2)OCOC(=O)N2CCC(N3CCCCC3)CC2)CCCN1O (configuration not stated) | > 100 µM | 
CCCCCCCCCCCCNP(=O)(O)C1CCCN(O)C1=O (configuration not stated) | > 100 µM | 
CCCCCCCCCCCCCCCCOCCCOP(=O)(O)C1CCCN(O)C1=O (configuration not stated) |  | Activity [2]: 14%
CC(C)OC(=O)[C@H](C)NP(=O)(Oc1ccccc1)C1CCCN(O)C1=O (some centres not stated) |  | Stability [3]: Stable; Stability [4]: Stable; Stability [5]: Stable
N#CCOP(=O)(OC#N)C1CCCN(O)C1=O (configuration not stated) | > 100 µM | 
CC(C)(C)C(=O)OCOP(=O)(NCc1cccc(F)c1)C1CCCN(O)C1=O (configuration not stated) | 2.38 µM | 
CC(C)(C)C(=O)OCOP(N)(=O)C1CCCN(O)C1=O (configuration not stated) | 426 µM | 
O=C1C(P(=O)(NCc2ccccc2)Oc2ccc(F)cc2)CCCN1O (configuration not stated) | > 100 µM | 
CC(C)C(=O)ON1CCCC(P2(=O)OCc3ccccc3O2)C1=O (configuration not stated) |  | Stability [6]: Stable; Stability [7]: Unstable; Stability [8]: Stable; Drug metabolism [9]: Metabolite_Detected; Stability [10]: Stable
CNP(=O)(OCOC(=O)C(C)(C)C)C1CCCN(O)C1=O (configuration not stated) | 5.4 µM | 
CN(C)P(=O)(OCOC(=O)C(C)(C)C)C1CCCN(O)C1=O (configuration not stated) | 12.9 µM | 
N#CCOP(=O)(NCc1ccccc1)C1CCCN(O)C1=O (configuration not stated) | 0.775 µM | 
CC(C)(C)C(=O)OCOP(=O)(OCOC(=O)C(C)(C)C)C1CCCN(O)C1=O (configuration not stated) |  | Stability [11]: Unstable; Activity [2]: 7.1%
CC(C)OC(=O)[C@H](C)NP(=O)(N[C@@H](C)C(=O)OC(C)C)C1CCCN(O)C1=O (some centres not stated) | > 100 µM | 
